We go through 6 compounds from ChEMBL document CHEMBL1129428 (J Med Chem, 1996).

Data set [1] deals with Rattus norvegicus. Description: Compound was tested for anticonvulsant activity after Oral Administration into Rats by using MES screen test after 1h,dose 12.5 mg/kg; number of rats out of four which were protected. In kind it is functional. The method, boiled down:
(§1)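 Rats received the compound orally. […] Rats were tested in the MES screen at 0.25, 0.5, 1, 2 and 4 h. Each value is the number of rats protected out of 4. The test followed NINDS procedures.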

For data set [2], the system named is Rattus norvegicus. In words: Compound was tested for anticonvulsant activity after Oral Administration into Rats by using MES screen test after 2h,dose 12.5 mg/kg; number of rats out of four which were protected. In kind it is functional. The method, boiled down: as §1
In data set [3] the test system is Rattus norvegicus. Description: Compound was tested for anticonvulsant activity after Oral Administration into Rats by using MES screen test after 4h,dose 12.5 mg/kg; No activity was demonstarted. In kind it is functional, organism-based. Further details: dose 12.5 mg/kg. The method, boiled down: as §1
In data set [4] the test system is Mus musculus. Description: Anticonvulsant activity after intraperitoneal injection into mice by using scPTZ screen after 0.5 hr. It is filed as functional.
The subject of data set [5] is Rattus norvegicus. Description: Anticonvulsant activity after oral administration into rats. Details: concentration or dose not given beside the values. In kind it is functional.
The test system of data set [6] is Mus musculus. In words: Anticonvulsant activity after intraperitoneal injection into mice measured in a maximal electroshock scree (MES) screen. In kind it is functional. A general note: Protection in the maximal electroshock model is a classic sign of anticonvulsant action.
Data set [7] concerns Rattus norvegicus. Description: Compound was tested for anticonvulsant activity after Oral Administration into Rats by using MES screen test after 0.25h,dose 12.5 mg/kg; No activity was demonstarted. In kind it is functional, organism-based. Details: dose 12.5 mg/kg. The method, boiled down: as §1
The subject of data set [8] is Mus musculus. In words: Anticonvulsant activity after intraperitoneal injection into mice by using MES screen test after 0.5 hr. In kind it is functional.
Data set [9] concerns Rattus norvegicus. In words: Compound was tested for anticonvulsant activity after Oral Administration into Rats by using MES screen test after 0.25h,dose 30 mg/kg; number of rats out of four which were protected. In kind it is functional. The method, boiled down:
as §1

Data set [10] deals with Rattus norvegicus. Description: Compound was tested for anticonvulsant activity after Oral Administration into Rats by using MES screen test after 0.5h,dose 30 mg/kg; number of rats out of four which were protected. In kind it is functional. The method, boiled down:
as §1

The test system of data set [11] is Rattus norvegicus. In words: Compound was tested for anticonvulsant activity after Oral Administration into rat by using MES screen test after 2 hr. It is filed as functional. The method, boiled down:
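Rats dosed orally, typically at 50 mg/kg first, then mostly 12.5 mg/kg (some compounds at 30 mg/kg), and tested by maximal electroshock. Four rats per compound, scored at 0.25, 0.5, 1, 2 and 4 h as the number of rats protected out of 4.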

Data set [12] has as its system Rattus norvegicus. In words: Compound was tested for anticonvulsant activity after Oral Administration into Rats by using MES screen test after 4h,dose 30 mg/kg; number of rats out of four which were protected. It is filed as functional. The method, boiled down:
as §1

Data set [13] concerns Rattus norvegicus. In words: Compound was tested for anticonvulsant activity after Oral Administration into Rats by using MES screen test after 2h,dose 30 mg/kg; number of rats out of four which were protected. It is filed as functional. The method, boiled down:
as §1

Data set [14] concerns Rattus norvegicus. In words: Compound was tested for anticonvulsant activity after Oral Administration into Rats by using MES screen test after 1h,dose 30 mg/kg; number of rats out of four which were protected. It is filed as functional. The method, boiled down:
as §1

Data set [15] deals with Mus musculus. In words: Compound was tested for anticonvulsant activity after intraperitoneal injection into mice by using scPTZ screen test after 1 hr. The conditions noted are these: ip. In kind it is functional. The gist of the method: (§2)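 Quantitative intraperitoneal mouse testing in the MES, scPTZ or rotorod neurotoxicity screens at the peak time given for each compound (0.25–2 h). ED50 or TD50 reported in mg/kg with 95% CI and slope (SE).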

Data set [16] relates to Mus musculus. Description: Compound was tested for anticonvulsant activity after intraperitoneal injection into mice by using MES screen test after 1 hr. It is filed as functional. The conditions noted are these: ip. The method, boiled down: as §2
Data set [17] in a line: Protection index = TD50/ED50. In kind it is ADME. The conditions noted are these: read-out: PI.
Data set [18] relates to Mus musculus. Description: Compound was tested for toxicity after intraperitoneal injection into mice by using toxicity screen test after 4 hr. It is filed as organism-based. The conditions noted are these: in vivo, ip. The gist of the method: (§3)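 Mice injected intraperitoneally at 30, 100 and 300 mg/kg and examined 0.5 and 4 h afterwards. Each entry is the minimum dose giving activity (MES protection, scPTZ protection, or rotorod failure for neurotoxicity) in half or more of the mice. Activity is called absent if nothing occurs at 300 mg/kg.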

For data set [19], the system named is Rattus norvegicus. Description: Compound was tested for anticonvulsant activity after Oral Administration into Rats by using MES screen test after 4h,dose 12.5 mg/kg; number of rats out of four which were protected. In kind it is functional. The method, boiled down:
as §1

Data set [20] is described as follows: Compound was tested for toxicity after oral administration in rat by using neurotoxicity screen test after 0.25-24 hr. In kind it is organism-based. The conditions noted are these: in vivo. The gist of the method: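 Rat neurotoxicity after oral dosing, observed at 0.25, 0.5, 1, 2, 4, 6, 8 and 24 h (8 h omitted for one compound).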
Data set [21] in a line: Compound was tested for toxicity after intraperitoneal injection into mice by using neurotoxicity screen test after 4 hr. To be noted: mouse, in vivo, ip. In kind it is organism-based. The method, boiled down:
as §3

Data set [22] concerns Rattus norvegicus. In words: Compound was tested for anticonvulsant activity after Oral Administration into Rats by using MES screen test after 0.25h,dose 30 mg/kg; No activity was demonstarted. It is filed as functional, organism-based. Details: dose 30 mg/kg. The gist of the method: as §1
The test system of data set [23] is Mus musculus. Description: Toxicity after intraperitoneal injection into mice by using toxicity screen test after 0.5 hr. It is filed as organism-based. The conditions noted are these: in vivo, ip. The gist of the method:
as §3

The test system of data set [24] is Mus musculus. Description: Anticonvulsant activity after intraperitoneal injection into mice by using scPTZ screen test after 4 hr. In kind it is functional.
Data set [25] relates to Rattus norvegicus. In words: Compound was tested for anticonvulsant activity after Oral Administration into Rats by using MES screen test after 0.25h,dose 50 mg/kg; number of rats out of four which were protected. In kind it is functional. The gist of the method:
as §1

Data set [26] deals with Rattus norvegicus. Description: Compound was tested for anticonvulsant activity after Oral Administration into Rats by using MES screen test after 0.5h,dose 50 mg/kg; number of rats out of four which were protected. In kind it is functional. The method, boiled down: as §1
Data set [27] deals with Mus musculus. In words: Compound was tested for anticonvulsant activity after intraperitoneal injection into mice by using scPTZ screen test after 0.5 hr. It is filed as functional. The conditions noted are these: ip. The gist of the method:
as §3

Data set [28] can be described thus: Compound was tested for toxicity after intraperitoneal injection into mice by using neurotoxicity screen test after 2 hr. The conditions noted are these: mouse, in vivo, ip. It is filed as organism-based. The gist of the method: as §2
Data set [29] has as its system Mus musculus. In words: Compound was tested for anticonvulsant activity after intraperitoneal injection into mice by using MES screen test after 0.5 hr. In kind it is functional. The conditions noted are these: ip. The gist of the method: as §3
Data set [30] concerns Rattus norvegicus. In words: Compound was tested for anticonvulsant activity after Oral Administration into Rats by using MES screen test after 1h,dose 50 mg/kg; number of rats out of four which were protected. It is filed as functional. The gist of the method:
as §1

In data set [31] the test system is Rattus norvegicus. Description: Compound was tested for anticonvulsant activity after Oral Administration into Rats by using MES screen test after 2h,dose 50 mg/kg; number of rats out of four which were protected. It is filed as functional. The method, boiled down:
as §1

Data set [32] relates to Rattus norvegicus. Description: Compound was tested for anticonvulsant activity after Oral Administration into Rats by using MES screen test after 4h,dose 50 mg/kg; number of rats out of four which were protected. In kind it is functional. The method, boiled down: as §1

Turning to `Cc1cc(C)cc(Oc2ccc(/C=N/NC(N)=O)cc2)c1`, the Activity in the data set with Rattus norvegicus [1] is 3; in the data set with Rattus norvegicus [2], 2; with Rattus norvegicus [3], “No activity”; in the data set on Rattus norvegicus [5], 4; in the data set with Rattus norvegicus [7], “No activity”. For the same compound, the Dose in the data set on Mus musculus [4] came to 300 mg/kg; in the data set with Mus musculus [6] it was 300 mg/kg; in the data set with Mus musculus [8], 30 mg/kg.

The ED50 is the dose at which the effect has come halfway, by size or by number of responders. For `C/C(=N/NC(N)=O)c1ccccc1Oc1ccc(F)cc1`, the Activity in the data set with Rattus norvegicus [9] is given as 1; in the data set on Rattus norvegicus [10], 1; with Rattus norvegicus [12], 2; with Rattus norvegicus [13], 3; in the data set on Rattus norvegicus [14], 3. The compound also yielded an ED50 in the data set with Rattus norvegicus [11] of 43.4 mg/kg.

As usually defined, the TD50 is the dose at which the toxic effect under study appears in half of the subjects. For `CCCc1ccc(Oc2ccc(/C=N/NC(N)=O)cc2)cc1`, the ED50 in the data set with Mus musculus [15] came out at 79.6 mg/kg; with Mus musculus [16], 11 mg/kg; in the data set with Rattus norvegicus [11] it was 2.63 mg/kg. The Activity is 2 in the data set with Rattus norvegicus [1]; 4 in the data set with Rattus norvegicus [2]; 2 in the data set with Rattus norvegicus [19]; 1 in the data set on Rattus norvegicus [5]; “No activity” in the data set with Rattus norvegicus [7]. In addition, the selectivity ratio in data set [17] was 3.05. The Dose came out at 300 mg/kg in the data set with Mus musculus [18], 300 mg/kg in the data set with Mus musculus [4], 100 mg/kg with Mus musculus [6] and 100 mg/kg in the data set with Mus musculus [8]. The TD50 in data set [20] was over 500 mg/kg. This compound also showed a TD50 at 4 h in data set [21] of 243 mg/kg.

As to `CC/C(=N/NC(N)=O)c1ccc(Sc2ccccc2)cc1`, the Activity in the data set on Rattus norvegicus [10] is 3; in the data set with Rattus norvegicus [22] it was “No activity”; in the data set on Rattus norvegicus [12], 4; in the data set with Rattus norvegicus [13] it was 3; with Rattus norvegicus [14], 4. Besides, the 50% effective dose (ED50) with Rattus norvegicus [11] is 18.6 mg/kg. Besides, the Dose in the data set with Mus musculus [18] came to 100 mg/kg; in the data set with Mus musculus [4] it was 100 mg/kg; with Mus musculus [6], 30 mg/kg; in the data set with Mus musculus [23], 100 mg/kg; with Mus musculus [24], 100 mg/kg; in the data set on Mus musculus [8] it was 30 mg/kg.

In the case of `NC(=O)N/N=C/c1ccc(Oc2ccccc2F)cc1`, the Activity worked out at 2 with Rattus norvegicus [25]; 4 with Rattus norvegicus [26]; 4 with Rattus norvegicus [30]; 4 in the data set on Rattus norvegicus [31]; 4 in the data set with Rattus norvegicus [32]. Besides, the ED50 is over 220 mg/kg in the data set on Mus musculus [27] and 20.7 mg/kg in the data set on Mus musculus [29]. In [28], the TD50 at 2 h came out at 170 mg/kg. Moreover, the Dose with Mus musculus [4] worked out at 300 mg/kg; with Mus musculus [6], 300 mg/kg; in the data set on Mus musculus [8] it was 100 mg/kg.

On to `C/C(=N/NC(N)=O)c1ccc(Sc2ccc(F)cc2)cc1`, for which the Activity turned out to be 3 with Rattus norvegicus [9]; 4 in the data set with Rattus norvegicus [10]; 4 in the data set on Rattus norvegicus [12]; 4 with Rattus norvegicus [13]; 4 with Rattus norvegicus [14]. Also, in the data set on Rattus norvegicus [11], the ED50 came out at 9.11 mg/kg. Moreover, the Dose with Mus musculus [18] came to 300 mg/kg; in the data set with Mus musculus [6] it was 30 mg/kg; in the data set with Mus musculus [23], 300 mg/kg; with Mus musculus [24], 300 mg/kg; in the data set with Mus musculus [8], 100 mg/kg.
